The text below walks through data of ChEMBL document CHEMBL3085642, “Synthesis and evaluation of novel 4-nitropyrrole-based 1,3,4-oxadiazole derivatives as antimicrobial and anti-tubercular agents” (Eur J Med Chem, 2013).

The subject of assay [1] is Klebsiella pneumoniae. Put plainly: Antibacterial activity against Klebsiella pneumoniae by two fold broth dilution method. The class given is functional.
The subject of assay [2] is Staphylococcus aureus. Kind of assay: Antibacterial activity against methicillin-susceptible Staphylococcus aureus ATCC 35556 by broth dilution method. It counts as functional. Background: Broth dilution looks for growth in wells or tubes with falling amounts of substance.
For assay [3], the system named is Staphylococcus aureus. Kind of assay: Antibacterial activity against Staphylococcus aureus ATCC 25923 by two fold broth dilution method. It counts as functional.
Assay [4] deals with Staphylococcus aureus. Kind of assay: Antibacterial activity against methicillin-resistant Staphylococcus aureus ATCC 43866 by broth dilution method. The class given is functional.
In assay [5] the test system is Bacillus spizizenii. Kind of assay: Antibacterial activity against Bacillus subtilis ATCC 6633 by two fold broth dilution method. The class given is functional.
The subject of assay [6] is Candida albicans. Kind of assay: Ratio of ampotericin-B MIC to compound MIC against Candida albicans. The class given is functional.
Assay [7] relates to Vero. Put plainly: Cytotoxicity against african green monkey Vero cells after 72 hrs by MTT assay. The class given is cell-based. The following applies: Chlorocebus sabaeus. Summed up: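 Vero cells were exposed to compounds for 72 h. Viability was measured by cellular conversion of MTT into formazan (non-radioactive proliferation assay), and the cytotoxic concentration was reported as IC50.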
(In general: Tetrazolium dyes change colour on reduction, which living cells bring about.)

The subject of assay [8] is Staphylococcus aureus. Put plainly: Ratio of ciprofloxacin MIC to compound MIC against Staphylococcus aureus ATCC 25923. The class given is functional.
Assay [9] concerns Candida albicans. Put plainly: Antifungal activity against Candida albicans after 48 hrs by two fold agar dilution method. It counts as functional. An outline of the steps:
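Two-fold serial dilutions in DMSO were tested against C. albicans by agar dilution. Cultures were incubated for 48 h at 35 °C and growth was monitored. MIC was taken as the lowest concentration (highest dilution) that arrested fungal growth.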
A general note: In agar dilution the substance is mixed into plates at graded concentrations.

For assay [10], the system named is Escherichia coli. Kind of assay: Antibacterial activity against Escherichia coli ATCC 25922 by two fold broth dilution method. The class given is functional.
Assay [11] concerns Mycobacterium tuberculosis. Kind of assay: Antitubercular activity against Mycobacterium tuberculosis H37Rv after 7 days by resazurin microtitre assay. It counts as functional. The following applies: 168 h.

Values after ≈ are worked out from the molar mass of the structure shown.

Usually MIC stands for the lowest concentration that inhibits growth of the organism. `O=C(O)c1cn(C2CC2)c2cc(N3CCNCC3)c(F)cc2c1=O` [CIPROFLOXACIN]: the MIC amounted to 1.56 mg/L (≈ 4.71 µM) in [1]; 1.56 mg/L (≈ 4.71 µM) in assay [2]; 1.56 mg/L (≈ 4.71 µM) in assay [3]; 3.12 mg/L (≈ 9.43 µM) in [4]; 1.56 mg/L (≈ 4.71 µM) in assay [5].

A word on the IC50: it is the concentration needed to halve the response being measured. For the molecule `Cn1cc([N+](=O)[O-])cc1-c1nnc(-c2cccs2)o1`, the minimum inhibitory concentration (MIC) worked out at 50 mg/L (≈ 181 µM) in [1]; 1.56 mg/L (≈ 5.65 µM) in [2]; 0.78 mg/L (≈ 2.82 µM) in assay [3]; 1.56 mg/L (≈ 5.65 µM) in assay [4]; 1.56 mg/L (≈ 5.65 µM) in assay [9]; 6.25 mg/L (≈ 22.6 µM) in [10]. Moreover, in [5], inhibition of growth (MIC) required 1.56 mg/L (≈ 5.65 µM). Also, the Ratio in assay [6] and in [8] was 2 each time. This molecule also yielded an IC50 in assay [7] of 521 µM.

Turning to `Cc1ccc(-c2nnc(-c3cc([N+](=O)[O-])c[nH]3)o2)s1`, the MIC in [1] was 25 mg/L (≈ 90.5 µM); in assay [2] it was 1.56 mg/L (≈ 5.65 µM); in assay [3], 1.56 mg/L (≈ 5.65 µM); in assay [4], 3.12 mg/L (≈ 11.3 µM); in assay [9], 3.12 mg/L (≈ 11.3 µM); in [10] it was 6.25 mg/L (≈ 22.6 µM). Besides, in assay [5], inhibition of growth (MIC) required 3.12 mg/L (≈ 11.3 µM). Also, the IC50 in assay [7] was 329 µM.

Take `O=[N+]([O-])c1c[nH]c(-c2nnc(-c3ccccc3Br)o2)c1`: the MIC in assay [1] is 25 mg/L (≈ 74.6 µM); in assay [2], 1.56 mg/L (≈ 4.66 µM); in assay [11], 0.81 mg/L (≈ 2.42 µM); in assay [3], 1.56 mg/L (≈ 4.66 µM); in assay [4] it was 3.12 mg/L (≈ 9.33 µM); in assay [9], 3.12 mg/L (≈ 9.33 µM). The MIC in [10] and in assay [5] was 1.56 mg/L (≈ 4.66 µM) each time. Further, inhibition in assay [7] was half-maximal at 190 µM (IC50).

As to `COc1cccc(-c2nnc(-c3cc([N+](=O)[O-])c[nH]3)o2)c1`, the MIC in assay [1] turned out to be 25 mg/L (≈ 87.3 µM); in [2], 1.56 mg/L (≈ 5.45 µM); in [11], 13.5 mg/L (≈ 47.2 µM); in [3], 1.56 mg/L (≈ 5.45 µM); in assay [4], 3.12 mg/L (≈ 10.9 µM); in [9], 3.12 mg/L (≈ 10.9 µM). In addition, the MIC in assay [10] and in [5] was 3.12 mg/L (≈ 10.9 µM) in each case. The IC50 in assay [7] was found to be 429 µM.

Regarding `Cn1cc([N+](=O)[O-])cc1-c1nnc(-c2cc3cc(Cl)ccc3[nH]2)o1`, the MIC is 12.5 mg/L (≈ 36.4 µM) in assay [1]; 0.39 mg/L (≈ 1.13 µM) in [2]; 24 mg/L (≈ 69.8 µM) in assay [11]; 0.39 mg/L (≈ 1.13 µM) in assay [3]; 1.56 mg/L (≈ 4.54 µM) in assay [4]; 1.56 mg/L (≈ 4.54 µM) in assay [9]. In addition, the MIC in assay [10] and in [5] was 1.56 mg/L (≈ 4.54 µM) each time. Further, the IC50 in [7] worked out at 743 µM. For the same molecule, in assay [8], the Ratio is reported as 3.

For `O=[N+]([O-])c1c[nH]c(-c2nnc(-c3ccns3)o2)c1`, the MIC in assay [1] amounted to 25 mg/L (≈ 95 µM); in assay [2], 1.56 mg/L (≈ 5.93 µM); in assay [11], 62.7 mg/L (≈ 238 µM); in [3], 1.56 mg/L (≈ 5.93 µM); in assay [4], 3.12 mg/L (≈ 11.9 µM); in [9], 3.12 mg/L (≈ 11.9 µM). Further, the MIC in assay [10] was 6.25 mg/L (≈ 23.7 µM); in assay [5] it was 3.12 mg/L (≈ 11.9 µM). The molecule further had an IC50 in [7] of 532 µM.

As for `O=[N+]([O-])c1c[nH]c(-c2nnc(C3CCCNC3)o2)c1` (stereo not given), the MIC in [1] came to 25 mg/L (≈ 95 µM); in assay [2] it was 1.56 mg/L (≈ 5.93 µM); in assay [11], 12.5 mg/L (≈ 47.5 µM); in assay [3] it was 1.56 mg/L (≈ 5.93 µM); in assay [4], 3.12 mg/L (≈ 11.9 µM); in assay [9], 3.12 mg/L (≈ 11.9 µM). Moreover, the MIC in [10] and in assay [5] was 3.12 mg/L (≈ 11.9 µM) in each case. Further, inhibition in [7] was half-maximal at 318 µM (IC50).

`COc1ccc(-c2nnc(-c3cc([N+](=O)[O-])c[nH]3)o2)cc1`: the MIC in [1] is 25 mg/L (≈ 87.3 µM); in assay [2] it was 1.56 mg/L (≈ 5.45 µM); in assay [11], 34 mg/L (≈ 119 µM); in [3], 1.56 mg/L (≈ 5.45 µM); in [4], 3.12 mg/L (≈ 10.9 µM); in assay [9], 3.12 mg/L (≈ 10.9 µM). In addition, the MIC in [10] worked out at 6.25 mg/L (≈ 21.8 µM); in assay [5], 3.12 mg/L (≈ 10.9 µM). The IC50 in [7] is 409 µM.

Turning to `O=[N+]([O-])c1c[nH]c(-c2nnc(-c3cccs3)o2)c1`, the MIC in assay [1] is 25 mg/L (≈ 95.3 µM); in assay [2] it was 3.12 mg/L (≈ 11.9 µM); in assay [11], 87.1 mg/L (≈ 332 µM); in assay [3] it was 1.56 mg/L (≈ 5.95 µM); in [4] it was 3.12 mg/L (≈ 11.9 µM); in assay [9], 6.25 mg/L (≈ 23.8 µM). Further, the MIC in assay [10] and in assay [5] was 1.56 mg/L (≈ 5.95 µM) each time. This molecule showed an IC50 in assay [7] of 418 µM.

With `O=[N+]([O-])c1c[nH]c(-c2nnc(-c3ccccc3O)o2)c1`, the MIC in assay [1] turned out to be 25 mg/L (≈ 91.8 µM); in assay [2], 1.56 mg/L (≈ 5.73 µM); in assay [11], 2.1 mg/L (≈ 7.71 µM); in [3], 1.56 mg/L (≈ 5.73 µM); in assay [4], 3.12 mg/L (≈ 11.5 µM); in assay [9], 3.12 mg/L (≈ 11.5 µM). Further, the minimum inhibitory concentration (MIC) in assay [10] was 1.56 mg/L (≈ 5.73 µM); in [5], 3.12 mg/L (≈ 11.5 µM). In [7], this molecule registered a half-inhibitory concentration (IC50) of 375 µM.

Turning to `O=[N+]([O-])c1c[nH]c(-c2nnc(-c3cccc([N+](=O)[O-])c3O)o2)c1`, the MIC in assay [1] stood at 25 mg/L (≈ 78.8 µM); in assay [2], 1.56 mg/L (≈ 4.92 µM); in assay [11], 1.8 mg/L (≈ 5.67 µM); in assay [3] it was 1.56 mg/L (≈ 4.92 µM); in assay [4], 3.12 mg/L (≈ 9.85 µM); in [9], 3.12 mg/L (≈ 9.85 µM). Further, the results for the MIC in assay [10] and in assay [5] were 6.25 mg/L (≈ 19.7 µM) and 3.12 mg/L (≈ 9.85 µM), respectively. Besides, the IC50 in [7] was found to be 498 µM.
